Measurements taken from ChEMBL document CHEMBL5303300, “EUbOPEN Chemogenomics Library - Multiplex” (2023).
“And” between values parts separate entries of the source, which are not always exact repeats. Equal entries are not always repeated.

Key:
[1] = tested on: HEK-293T; test: Multiplex assay against HEK293T; type: toxicity, cell-based; details: human, number of replicates 2
Procedure, shortened: (§1)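 Tubulin, mitochondrial-mass and membrane-permeability phenotypes are per cents of healthy-nucleus cells. Cells were gated by CellPathfinder machine learning into Hoechst high-intensity objects or normal cells, normal cells into healthy, pyknosed or fragmented nuclei, and pyknosed cells into mitotic or apoptotic. Before that, live cells stained at seeding with Hoechst33342, BioTracker Green Microtubule Cytoskeleton Dye, MitoTracker Red and Annexin V Alexa Fluor 680 were imaged on a CQ1 microscope at 37°C and 5% CO2 after compound addition.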

[2] = tested on: U2OS; test: Multiplex assay against U2OS; type: toxicity, cell-based; details: human, number of replicates 2; procedure, shortened: as §1
[3] = 24 h, 1 µM, compound concentration 1 uM
[4] = 24 h, 10 µM, compound concentration 10 uM
[5] = 48 h, 1 µM, compound concentration 1 uM
[6] = 48 h, 10 µM, compound concentration 10 uM
[7] = 12 h, 1 µM, compound concentration 1 uM
[8] = 12 h, 10 µM, compound concentration 10 uM

Cn1cc(-c2ccc(-c3cncc(Cl)c3N3CCC4(CCNC4=O)CC3)cc2)cn1
Population Membrane Permeable-Phenotype (%) [1, 3]: 3%
Population Mitochondria Different-Phenotype (%) [1, 3]: 8% and 7%
Population Mitotic Cells (%) [1, 3]: 63% and 48%
Population Normal (%) [1, 3]: 90% and 89%
Population Pyknosed Nuclei (%) [1, 3]: 7% and 5%
Population Tubulin-Different-Phenotype (%) [1, 3]: 53%
Total Cell Count [1, 3]: 822 and 828
Population Apoptotic (%) [1, 4]: 43% and 49%
Population Fragmented Nuclei (%) [1, 4]: 5%
Population Healthy Nuclei (%) [1, 4]: 85% and 84%
Population Hoechst High Intensity Objects (%) [1, 4]: 5% and 9%
Population Membrane Permeable-Phenotype (%) [1, 4]: 6% and 5%
Population Mitochondria Different-Phenotype (%) [1, 4]: 34% and 30%
Population Mitotic Cells (%) [1, 4]: 56% and 50%
Population Normal (%) [1, 4]: 94% and 90%
Population Pyknosed Nuclei (%) [1, 4]: 9% and 10%
Population Tubulin-Different-Phenotype (%) [1, 4]: 95% and 94%
Total Cell Count [1, 4]: 684 and 624
Population Apoptotic (%) [1, 5]: 31% and 36%
Population Fragmented Nuclei (%) [1, 5]: 16% and 14%
Population Healthy Nuclei (%) [1, 5]: 80% and 82%
Population Hoechst High Intensity Objects (%) [1, 5]: 16% and 14%
Population Membrane Permeable-Phenotype (%) [1, 5]: 5% and 4%
Population Mitochondria Different-Phenotype (%) [1, 5]: 2%
Population Mitotic Cells (%) [1, 5]: 68% and 63%
Population Normal (%) [1, 5]: 83% and 85%
Population Pyknosed Nuclei (%) [1, 5]: 2% and 3%
Population Tubulin-Different-Phenotype (%) [1, 5]: 42% and 49%
Total Cell Count [1, 5]: 1341 and 1209
Population Apoptotic (%) [1, 6]: 55% and 50%
Population Fragmented Nuclei (%) [1, 6]: 8% and 7%
Population Healthy Nuclei (%) [1, 6]: 84% and 83%
Population Hoechst High Intensity Objects (%) [1, 6]: 10%
Population Membrane Permeable-Phenotype (%) [1, 6]: 8%
Population Mitochondria Different-Phenotype (%) [1, 6]: 15% and 18%
Population Mitotic Cells (%) [1, 6]: 45% and 49%
Population Normal (%) [1, 6]: 89%
Population Pyknosed Nuclei (%) [1, 6]: 6% and 8%
Population Tubulin-Different-Phenotype (%) [1, 6]: 87% and 85%
Total Cell Count [1, 6]: 1065 and 859
Population Apoptotic (%) [2, 7]: 56% and 66%
Population Healthy Nuclei (%) [2, 7]: 86% and 64%
Population Hoechst High Intensity Objects (%) [2, 7]: 0%
Population Membrane Permeable-Phenotype (%) [2, 7]: 3% and 7%
Population Mitochondria Different-Phenotype (%) [2, 7]: 1% and 0%
Population Mitotic Cells (%) [2, 7]: 43% and 33%
Population Normal (%) [2, 7]: 99% and 100%
Population Pyknosed Nuclei (%) [2, 7]: 8% and 7%
Population Tubulin-Different-Phenotype (%) [2, 7]: 64% and 40%
Population Apoptotic (%) [2, 8]: 100% and 50%
Population Healthy Nuclei (%) [2, 8]: 61% and 79%
Population Hoechst High Intensity Objects (%) [2, 8]: 0%
Population Membrane Permeable-Phenotype (%) [2, 8]: 19% and 10%
Population Mitochondria Different-Phenotype (%) [2, 8]: 0% and 6%
Population Normal (%) [2, 8]: 100%
Population Pyknosed Nuclei (%) [2, 8]: 9% and 14%
Population Tubulin-Different-Phenotype (%) [2, 8]: 23% and 36%
Population Apoptotic (%) [2, 3]: 72% and 66%
Population Healthy Nuclei (%) [2, 3]: 88% and 65%
Population Hoechst High Intensity Objects (%) [2, 3]: 0%
Population Membrane Permeable-Phenotype (%) [2, 3]: 2% and 7%
Population Mitochondria Different-Phenotype (%) [2, 3]: 2% and 0%
Population Mitotic Cells (%) [2, 3]: 27% and 33%
Population Normal (%) [2, 3]: 100%
Population Pyknosed Nuclei (%) [2, 3]: 8% and 6%
Population Tubulin-Different-Phenotype (%) [2, 3]: 65% and 39%
Population Apoptotic (%) [2, 4]: 88% and 60%
Population Healthy Nuclei (%) [2, 4]: 59% and 80%
Population Hoechst High Intensity Objects (%) [2, 4]: 0%
Population Membrane Permeable-Phenotype (%) [2, 4]: 20% and 14%
Population Mitochondria Different-Phenotype (%) [2, 4]: 0% and 17%
Population Normal (%) [2, 4]: 100% and 99%
Population Pyknosed Nuclei (%) [2, 4]: 21% and 13%
Population Tubulin-Different-Phenotype (%) [2, 4]: 32% and 46%
Population Apoptotic (%) [2, 5]: 70% and 100%
Population Healthy Nuclei (%) [2, 5]: 88% and 65%
Population Hoechst High Intensity Objects (%) [2, 5]: 0%
Population Membrane Permeable-Phenotype (%) [2, 5]: 2% and 5%
Population Mitochondria Different-Phenotype (%) [2, 5]: 3% and 0%
Population Normal (%) [2, 5]: 99% and 100%
Population Pyknosed Nuclei (%) [2, 5]: 7% and 6%
Population Tubulin-Different-Phenotype (%) [2, 5]: 65% and 47%
Population Apoptotic (%) [2, 6]: 78% and 92%
Population Fragmented Nuclei (%) [2, 6]: 7% and 17%
Population Healthy Nuclei (%) [2, 6]: 74% and 53%
Population Hoechst High Intensity Objects (%) [2, 6]: 0%
Population Membrane Permeable-Phenotype (%) [2, 6]: 25% and 33%
Population Mitotic Cells (%) [2, 6]: 21% and 7%
Population Normal (%) [2, 6]: 100%
Population Pyknosed Nuclei (%) [2, 6]: 17% and 28%
Population Tubulin-Different-Phenotype (%) [2, 6]: 50% and 45%
